From ChEMBL document CHEMBL3865847, “The synthesis and biological evaluation of alkyl and benzyl naphthyridinium analogs of eupolauridine as potential antimicrobial and cytotoxic agents” (Bioorg Med Chem, 2016)
Converted amounts (≈) assume the structure as drawn.

Experiments:
DNA topoisomerase 1 = target: T1, DNA topoisomerase 1 (Homo sapiens, UniProt P11387); assay: Inhibition of human DNA topoisomerase 1 using pHOT1 as substrate after 30 mins by agarose gel electrophoresis
T1 sequence (P11387 whole entry): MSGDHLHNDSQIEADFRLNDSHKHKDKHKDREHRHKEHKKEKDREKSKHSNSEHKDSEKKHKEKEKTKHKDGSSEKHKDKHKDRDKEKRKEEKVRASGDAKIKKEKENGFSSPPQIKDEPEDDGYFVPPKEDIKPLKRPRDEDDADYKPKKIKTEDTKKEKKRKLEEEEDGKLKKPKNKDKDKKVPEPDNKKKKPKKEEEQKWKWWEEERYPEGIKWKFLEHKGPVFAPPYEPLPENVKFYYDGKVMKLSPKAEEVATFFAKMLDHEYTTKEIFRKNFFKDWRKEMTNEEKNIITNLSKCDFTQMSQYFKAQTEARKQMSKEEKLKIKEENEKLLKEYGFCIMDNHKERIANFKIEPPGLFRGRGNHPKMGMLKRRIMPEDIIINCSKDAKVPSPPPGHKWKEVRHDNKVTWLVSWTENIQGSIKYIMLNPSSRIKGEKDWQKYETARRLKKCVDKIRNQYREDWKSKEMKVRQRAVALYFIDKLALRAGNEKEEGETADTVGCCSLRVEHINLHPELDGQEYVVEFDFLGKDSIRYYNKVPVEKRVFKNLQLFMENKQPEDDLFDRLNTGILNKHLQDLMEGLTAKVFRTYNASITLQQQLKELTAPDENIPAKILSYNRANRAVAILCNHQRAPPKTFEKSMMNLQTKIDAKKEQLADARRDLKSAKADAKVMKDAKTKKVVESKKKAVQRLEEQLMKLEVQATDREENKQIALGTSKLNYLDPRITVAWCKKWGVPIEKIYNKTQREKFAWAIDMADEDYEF
Procedure, shortened: (§1)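 Relaxation of supercoiled to relaxed DNA by TopoI measured with a commercial TopoI drug kit following kit protocol. IC50 calculated from dose-response curves of % inhibition versus concentration.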

Cryptococcus neoformans = assay: Antimicrobial activity against Cryptococcus neoformans ATCC 52657; format: functional
Procedure, shortened: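 Grown in mycophil broth 72 h, hemocytometer-counted, diluted to 200,000 CFU/mL. Exposed to diluted samples in 96-well plates, maximum final 50 µg/mL (DMSO up to 2.5%), incubated 30 °C. A630 readout. MIC is the lowest concentration inhibiting 80% of growth versus controls; IC50 read from concentration versus % growth graphs.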

[1] = Cytotoxicity against African green monkey Vero cells assessed as cell growth inhibition after 48 hrs by neutral red dye based assay; format: toxicity, Chlorocebus sabaeus
Procedure, shortened: (§2)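 Cells kept in RPMI-1640 with 10% bovine serum and 60 µg/mL amikacin, 37 °C, 5% CO2. Seeded at 25,000 cells/well, left 24 h to adhere. Samples diluted in RPMI added, highest final concentration 10 µg/mL. Growth measured by neutral red uptake after 48 h exposure.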

Aspergillus fumigatus = assay: Antimicrobial activity against Aspergillus fumigatus ATCC 26934; format: functional
Procedure, shortened: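 Aspergillus fumigatus spores released by scraping a slant, used on assay day, in mycophil broth. Broth microdilution in 96-well plates, highest final DMSO 2.5%, incubated at 30 °C. Growth read as absorbance at 630 nm versus controls. MIC is the lowest tested concentration giving 80% growth inhibition; IC50 (50% inhibition) comes from concentration versus % growth plots.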

Candida albicans = assay: Antimicrobial activity against Candida albicans B311; format: functional
Procedure, shortened: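 Cultured in Sabouraud dextrose broth 24 h, counted by hemocytometer, diluted to 10,000 CFU/mL. Added to serially diluted samples in 96-well plates, top final concentration 50 µg/mL (≤2.5% DMSO), incubated 37 °C. Growth by A630. MIC is the lowest concentration giving 80% inhibition against controls; IC50 from concentration versus % growth plots.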

[2] = Inhibition of Candida albicans DNA topoisomerase 1 using pHOT1 as substrate after 30 mins by agarose gel electrophoresis; procedure, shortened: as §1
Pseudomonas aeruginosa = assay: Antimicrobial activity against Pseudomonas aeruginosa ATCC 15442; format: functional
Procedure, shortened: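 Pseudomonas grown 24 h in trypticase soy broth, diluted 1:50. Combined with diluted samples in 96-well plates, top final concentration 50 µg/mL (≤2.5% DMSO), 37 °C incubation. Growth read at 630 nm. MIC is the lowest tested concentration inhibiting 80% of growth versus controls; IC50 from concentration versus % growth graphs.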

[3] = Cytotoxicity against human SKOV3 cells assessed as cell growth inhibition after 48 hrs by neutral red dye based assay; format: functional; conditions: SK-OV-3, 48 h; procedure, shortened: as §2
[4] = Selectivity index, ratio of IC50 for human DNA topoisomerase 1 to IC50 for Candida albicans DNA topoisomerase 1
Staphylococcus aureus [5] = assay: Antimicrobial activity against Staphylococcus aureus ATCC 6538; format: functional
Procedure, shortened: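 Staphylococcus aureus grown 24 h in Eugon broth, diluted 1:50 in broth, added to serially diluted samples in 96-well plates (highest final DMSO 2.5%), incubated at 37 °C. Growth measured at 630 nm versus controls. MIC is the lowest concentration inhibiting 80% of growth; IC50 (50% inhibition) comes from concentration versus % growth plots.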

Plasmodium falciparum = assay: Antimalarial activity against Plasmodium falciparum D6 infected in RBC after 48 hrs by lactate dehydrogenase assay; format: functional; conditions: D6, 48 h
Procedure, shortened: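 Parasites grown in A+ human erythrocytes in RPMI 1640 with 10% A+ human serum, 25 mM HEPES, 27 mM bicarbonate, 60 µg/mL amikacin, 37 °C under 90% N2/5% O2/5% CO2. Infected cells exposed 48 h in microtiter wells, highest concentration 4.8 µg/mL. Growth read by Malstat reagent (parasite LDH) with nitro blue tetrazolium reduction, absorbance 630 nm.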

[6] = Cytotoxicity against human KB cells assessed as cell growth inhibition after 48 hrs by neutral red dye based assay; format: functional; procedure, shortened: as §2
[7] = Cytotoxicity against human BT549 cells assessed as cell growth inhibition after 48 hrs by neutral red dye based assay; format: functional; conditions: BT-549, 48 h; procedure, shortened: as §2
[8] = tested on: Mycobacterium intracellulare; assay: Antimicrobial activity against Mycobacterium intracellulare ATCC 23068; format: functional
Procedure, shortened: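 Mycobacterium grown 72 h in Middlebrook medium with OADC supplement, diluted 1:30 in broth. Incubated at 37 °C with diluted samples in 96-well plates, highest final 50 µg/mL, DMSO at most 2.5%. Absorbance at 630 nm. MIC = lowest concentration with 80% growth inhibition relative to controls; IC50 from concentration versus % growth plots.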

[9] = Cytotoxicity against human SK-MEL cells assessed as cell growth inhibition after 48 hrs by neutral red dye based assay; format: functional; procedure, shortened: as §2
Staphylococcus aureus [10] = assay: Antimicrobial activity against methicillin-resistant Staphylococcus aureus; format: functional
Procedure, shortened: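 MRSA precultured 24 h, diluted 1:50 in broth, added to serially diluted samples in 96-well plates (highest final DMSO 2.5%), incubated at 37 °C. Growth measured as absorbance at 630 nm versus controls. MIC is the lowest concentration giving 80% inhibition; IC50 (50% inhibition) is read from concentration versus % growth plots.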

IC50 (Plasmodium falciparum) | Structure (SMILES) | IC50 (DNA topoisomerase 1) | IC50 (Cryptococcus neoformans) | MIC80 (Cryptococcus neoformans) | IC50 at 48 h [1] | MIC80 (Aspergillus fumigatus) | IC50 (Candida albicans) | MIC80 (Candida albicans) | IC50 [2] | IC50 (Pseudomonas aeruginosa) | IC50 [3] | Ratio IC50 [4] | IC50 (Staphylococcus aureus [5]) | IC50 [6] | IC50 [7] | MIC80 [8] | IC50 [9] | IC50 (Staphylococcus aureus [10])
 | c1ccc2c(c1)-c1nccc3ccnc-2c13 [EUPOLAURIDINE] | 20.6 µM | 4.8 µg/mL (≈ 23.5 µM) | 25 µg/mL (≈ 122 µM) | > 10 µg/mL | 2 µg/mL (≈ 9.79 µM) | 5.25 µg/mL (≈ 25.7 µM) | 12.5 µg/mL (≈ 61.2 µM) | 6.5 µg/mL (≈ 31.8 µM) | 5 µg/mL (≈ 24.5 µM) | > 10 µg/mL | 1.55 |  |  |  |  |  | 
8.5 ng/mL | FC(F)(F)c1ccc(C[n+]2ccc3ccnc4c3c2-c2ccccc2-4)cc1.[Br-] | 69.9 µM | 0.57 µg/mL | 3.12 µg/mL | 6.4 µg/mL |  | 6.5 µg/mL | 12.5 µg/mL | 30 µg/mL | 27 µg/mL | 0.08 µg/mL | 0.97 | 30 µg/mL | 0.54 µg/mL | 0.79 µg/mL | 50 µg/mL | 0.78 µg/mL | 
 | CC[n+]1c2c3c(nc(-c4ccccc4)cc3c3ccccc31)-c1ccccc1-2.[Br-] | < 13.7 µM | 0.17 µg/mL | 0.39 µg/mL | 7.8 µg/mL |  | 0.04 µg/mL | 0.098 µg/mL | < 6 µg/mL | 2 µg/mL | 4 µg/mL |  | 2 µg/mL | 6.5 µg/mL | 8 µg/mL | 10 µg/mL | 1.3 µg/mL | 2 µg/mL
 | C[C@@H]1[C@H](O)[C@@H](C)/C=C/C=C/C=C/C=C/C=C/C=C/C=C/[C@H](O[C@@H]2O[C@H](C)[C@@H](O)[C@H](N)[C@@H]2O)C[C@@H]2O[C@](O)(C[C@@H](O)C[C@@H](O)[C@H](O)CC[C@@H](O)C[C@@H](O)CC(=O)O[C@H]1C)C[C@H](O)[C@H]2C(=O)O [AMPHOTERICIN B] |  |  | 0.078 µg/mL (≈ 0.0844 µM) |  | 1.25 µg/mL (≈ 1.35 µM) |  | 0.156 µg/mL (≈ 0.169 µM) |  |  |  |  |  |  |  |  |  | 
